The test system of one assay is Exophiala dermatitidis. The assay can be described thus: Antifungal activity against Exophiala dermatitidis assessed as total growth inhibition by micro-broth dilution method. The class given is functional. In a few lines:
(§1)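 Broth microdilution following CLSI methods for yeasts and filamentous fungi. Compounds dissolved in DMSO, serially diluted in growth medium, inoculum added, incubation at 35 °C. MIC taken as the lowest concentration giving total inhibition of fungal growth. Testing done in triplicate.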
In general terms: In broth dilution the organism is exposed to a series of concentrations in liquid medium.

The test system of assay [1] is Cryptococcus gattii species complex. The assay can be described thus: Antifungal activity against Cryptococcus gattii assessed as total growth inhibition by micro-broth dilution method. It is filed as functional, Cryptococcus bacillisporus. In a few lines: as §1
In the next assay the test system is Aspergillus fumigatus. Kind of assay: Antifungal activity against Aspergillus fumigatus assessed as total growth inhibition by micro-broth dilution method. The class given is functional. In short, it runs like this: as §1
Another assay has as its system Candida albicans. The assay can be described thus: Antifungal activity against Candida albicans assessed as total growth inhibition by micro-broth dilution method. The class given is functional. In a few lines:
as §1

In ChEMBL document CHEMBL3232911, “Imidazolylchromanones containing non-benzylic oxime ethers: synthesis and molecular modeling study of new azole antifungals selective against Cryptococcus gattii” (2014) one finds MIC data, which are given here for nine compounds.

Take `O/N=C1\c2ccccc2OCC1n1ccnc1` (stereo unspecified): the MIC (in general, the lowest concentration that inhibits growth of the organism) is greater than 128 µg/mL in the assay on Exophiala dermatitidis, greater than 64 µg/mL in assay [1], greater than 64 µg/mL in the assay with Aspergillus fumigatus and greater than 64 µg/mL in the assay on Candida albicans.
In the case of `O=[N+]([O-])O.c1ccc(OCCO/N=C2\c3ccccc3OCC2n2ccnc2)cc1` (racemic), the MIC in the assay on Exophiala dermatitidis was 128 µg/mL; in assay [1], 2 µg/mL; in the assay on Aspergillus fumigatus it was 32 µg/mL; with Candida albicans, greater than 64 µg/mL.
On the same counts, the results for `Clc1ccc(OCCO/N=C2\c3ccccc3OCC2n2ccnc2)cc1.O=[N+]([O-])O` (racemic) are 64 µg/mL, 4 µg/mL, 64 µg/mL and greater than 64 µg/mL.
For `Clc1cccc(OCCO/N=C2\c3ccccc3OCC2n2ccnc2)c1.O=[N+]([O-])O` (racemic), the MIC was 64 µg/mL in the assay with Exophiala dermatitidis, 0.5 µg/mL in assay [1], 32 µg/mL in the assay on Aspergillus fumigatus and greater than 64 µg/mL in the assay with Candida albicans.
In the case of `Fc1ccc(OCCO/N=C2\c3ccccc3OCC2n2ccnc2)cc1.O=[N+]([O-])O` (racemic), the MIC with Exophiala dermatitidis is 128 µg/mL; in assay [1], 4 µg/mL; with Aspergillus fumigatus, 64 µg/mL; with Candida albicans it was greater than 64 µg/mL.
On the same counts, the results for `Fc1cccc(OCCO/N=C2\c3ccccc3OCC2n2ccnc2)c1.O=[N+]([O-])O` (racemic) are 64 µg/mL, 2 µg/mL, 64 µg/mL and greater than 64 µg/mL.
On the same counts, the results for `Clc1ccc(OCCO/N=C2\c3ccccc3OCC2n2ccnc2)c(Cl)c1.O=[N+]([O-])O` (racemic) are 128 µg/mL, 2 µg/mL, 64 µg/mL and greater than 64 µg/mL.
On the same counts, the results for `OC(Cn1cncn1)(Cn1cncn1)c1ccc(F)cc1F` [FLUCONAZOLE] are greater than 64 µg/mL, greater than 64 µg/mL, greater than 64 µg/mL and 2 µg/mL.
On to `CCC(C)n1ncn(-c2ccc(N3CCN(c4ccc(OCC5COC(Cn6cncn6)(c6ccc(Cl)cc6Cl)O5)cc4)CC3)cc2)c1=O` (stereo unspecified) [ITRACONAZOLE], for which the MIC in the assay with Exophiala dermatitidis is 0.5 µg/mL; in assay [1], 0.5 µg/mL; in the assay on Aspergillus fumigatus, 4 µg/mL; in the assay on Candida albicans, 0.25 µg/mL.
